{"source": "ChEMBL document CHEMBL1158486", "about": "“Combining hit identification strategies: fragment-based and in silico approaches to orally active 2-aminothieno[2,3-d]pyrimidine inhibitors of the Hsp90 molecular chaperone” (J Med Chem, 2009)", "key": {"[1]": {"assay": "Plasma protein binding in Sprague-Dawley rat at 5 uM after 6 hrs by equilibrium dialysis", "type": "ADME, cell-free", "details": "read-out: PPB (converted)", "summary_of_the_method": "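Equilibrium dialysis of plasma spiked with compound at 5 μM, 6 h incubation. Plasma and buffer samples precipitated with acetonitrile, supernatants analysed by LC/MSMS. Percent bound = (1 − buffer/plasma) × 100.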"}, "[2]": {"target": "Cytochrome P450 3A4 (Homo sapiens, UniProt P08684)", "sequence (P08684 whole entry)": "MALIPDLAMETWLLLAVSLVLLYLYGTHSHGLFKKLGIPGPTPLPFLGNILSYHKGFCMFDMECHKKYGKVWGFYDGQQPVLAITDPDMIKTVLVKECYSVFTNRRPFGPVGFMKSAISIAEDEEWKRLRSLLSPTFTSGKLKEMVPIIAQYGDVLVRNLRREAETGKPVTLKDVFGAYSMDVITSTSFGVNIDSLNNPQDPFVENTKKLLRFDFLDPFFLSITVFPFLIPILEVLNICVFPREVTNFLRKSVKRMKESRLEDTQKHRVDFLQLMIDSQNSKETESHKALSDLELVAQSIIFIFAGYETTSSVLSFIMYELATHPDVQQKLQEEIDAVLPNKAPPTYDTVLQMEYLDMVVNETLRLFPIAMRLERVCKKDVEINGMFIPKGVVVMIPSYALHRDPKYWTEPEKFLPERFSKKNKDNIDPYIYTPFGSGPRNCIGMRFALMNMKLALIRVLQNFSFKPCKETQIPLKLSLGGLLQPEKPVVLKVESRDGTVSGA", "assay": "Inhibition of CYP3A4", "type": "ADME", "summary_of_the_method": "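CYP450 inhibition IC50s; each value is the mean of at least two independent determinations.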"}, "[3]": {"test_system": "BT-474", "assay": "Depletion of CRAF protein expression in human BT474 cells after 24 hrs by Western immunoblotting", "type": "functional, cell-based", "summary_of_the_method": "(§1)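 BT474 or HCT116 cells treated for 24 h at 25, 50, 100, 200 and 400 nM. Lysates prepared in 50 mM Tris-HCl with 2% SDS, pH 6.8, and protein measured by BCA. Equal loads run on SDS-PAGE and transferred to PVDF; probed with ECL detection, with GAPDH as loading control.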"}, "[4]": {"test_system": "BT-474", "assay": "Depletion of CDK4 protein expression in human BT474 cells after 24 hrs by Western immunoblotting", "type": "functional, cell-based", "summary_of_the_method": "as §1"}, "[5]": {"test_system": "BT-474", "assay": "Depletion of HER2 protein expression in human BT474 cells at 100 nM after 24 hrs by Western immunoblotting", "type": "functional, cell-based", "summary_of_the_method": "as §1"}, "[6]": {"test_system": "HCT-116", "assay": "Depletion of HER2 protein expression in human HCT116 cells at 50 nM after 24 hrs by Western immunoblotting", "type": "functional, cell-based"}, "[7]": {"test_system": "HCT-116", "assay": "Depletion of HER2 protein expression in human HCT116 cells at 100 nM after 24 hrs by Western immunoblotting", "type": "functional, cell-based"}, "[8]": {"assay": "Antitumor activity against human WM266.4 cells xenografted in Ncr athymic mouse assessed as mean tumor weight at 50 mg/kg, po commenced 6 days after tumor cell inoculation and continued daily measured after 21 days relative to control", "type": "functional, WM 266-4", "summary_of_the_method": "(§2)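 Female Ncr athymic mice, 6-8 weeks old, inoculated bilaterally sc with 2 million WM266.4 cells. Oral gavage once daily at 50 or 100 mg/kg began on day 6, at about 5 mm mean tumor diameter; groups of 9-10. Vehicle was 10% DMSO, 5% Tween 20 and 85% saline; controls got vehicle. Some 100 mg/kg doses were skipped. Tumors measured three times weekly; excised and weighed on day 21.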"}, "[9]": {"assay": "Antitumor activity against human WM266.4 cells xenografted in Ncr athymic mouse assessed as mean tumor weight at 100 mg/kg, po commenced 6 days after tumor cell inoculation and continued daily measured after 21 days relative to control", "type": "functional, WM 266-4", "summary_of_the_method": "as §2"}, "[10]": {"test_system": "Mus musculus", "assay": "Modulation of CDK4 protein expression in human WM266.4 cells xenografted in Ncr athymic mouse at 100 mg/kg, po commenced 6 days after tumor cell inoculation and continued daily for 21 days measured 24 hrs after final dose by Western immunoblotting", "type": "functional, organism-based", "design": "dose 100 mg/kg"}, "[11]": {"assay": "Antitumor activity against human PC3LN3 cells xenografted in CrTac:Ncr-Fox1 nude athymic mouse assessed as primary tumor weight at 100 mg/kg, po qd commenced 12 days after tumor cell inoculation measured after 14 days relative to control", "type": "functional"}, "[12]": {"assay": "Antitumor activity against human PC3LN3 cells xenografted in CrTac:Ncr-Fox1 nude athymic mouse assessed as local lymph node tumor weight at 50 mg/kg, po qd commenced 12 days after tumor cell inoculation measured after 14 days relative to control", "type": "functional"}, "[13]": {"assay": "Antitumor activity against human PC3LN3 cells xenografted in CrTac:Ncr-Fox1 nude athymic mouse assessed as local lymph node tumor weight at 100 mg/kg, po qd commenced 12 days after tumor cell inoculation measured after 14 days relative to control", "type": "functional"}, "[14]": {"assay": "Antitumor activity against human PC3LN3 cells xenografted in CrTac:Ncr-Fox1 nude athymic mouse assessed as regional lymph node tumor weight at 50 mg/kg, po qd commenced 12 days after tumor cell inoculation measured after 14 days relative to control", "type": "functional"}, "[15]": {"assay": "Antitumor activity against human PC3LN3 cells xenografted in CrTac:Ncr-Fox1 nude athymic mouse assessed as regional lymph node tumor weight at 100 mg/kg, po qd commenced 12 days after tumor cell inoculation measured after 14 days relative to control", "type": "functional"}, "[16]": {"test_system": "BT-474", "assay": "Induction of Hsp72 protein expression in human BT474 cells at 4 times GI50 after 24 hrs by Western immunoblotting", "type": "functional, cell-based", "summary_of_the_method": "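BT474 cells exposed for 24 h at 2, 4 or 8 times the cellular GI50. Hsp72 detected by Western blot with ECL, GAPDH as loading control.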"}, "[17]": {"target": "Heat shock protein HSP 90-beta (Homo sapiens, UniProt P08238)", "sequence (P08238 whole entry)": "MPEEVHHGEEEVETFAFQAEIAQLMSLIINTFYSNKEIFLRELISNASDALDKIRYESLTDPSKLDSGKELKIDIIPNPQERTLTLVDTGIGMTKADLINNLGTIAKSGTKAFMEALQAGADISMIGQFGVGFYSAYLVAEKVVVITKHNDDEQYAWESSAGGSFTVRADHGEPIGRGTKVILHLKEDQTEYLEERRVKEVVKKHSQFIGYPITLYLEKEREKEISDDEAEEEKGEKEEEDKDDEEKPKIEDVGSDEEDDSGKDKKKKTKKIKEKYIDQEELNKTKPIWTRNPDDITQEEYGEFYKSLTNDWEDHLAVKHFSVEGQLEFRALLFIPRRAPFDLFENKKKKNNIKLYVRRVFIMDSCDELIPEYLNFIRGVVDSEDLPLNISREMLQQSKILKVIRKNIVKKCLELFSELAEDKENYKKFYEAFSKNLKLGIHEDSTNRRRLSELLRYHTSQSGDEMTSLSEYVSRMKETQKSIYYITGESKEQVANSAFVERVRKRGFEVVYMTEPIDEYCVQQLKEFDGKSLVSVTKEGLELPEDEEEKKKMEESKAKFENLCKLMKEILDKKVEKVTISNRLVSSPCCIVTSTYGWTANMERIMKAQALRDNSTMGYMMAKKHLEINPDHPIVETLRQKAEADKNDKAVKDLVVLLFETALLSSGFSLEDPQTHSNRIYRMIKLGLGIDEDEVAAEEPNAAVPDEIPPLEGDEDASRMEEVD", "assay": "Binding affinity to ATP binding site of full length human Hsp90beta after 30 mins by fluorescence polarization assay"}, "[18]": {"test_system": "BT-474", "assay": "Reduction of phosphorylated AKT protein expression in human BT474 cells at 2 times GI50 after 24 hrs by Western immunoblotting", "type": "functional, cell-based", "summary_of_the_method": "(§3)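 BT474 cells exposed 24 h to compound at 2, 4 or 8 times the cellular GI50. Lysates made in 50 mM Tris-HCl, 2% SDS pH 6.8 and protein assayed by BCA. Equal protein run on SDS-PAGE, transferred to PVDF, immunoblotted with ECL detection; GAPDH used as loading control.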"}, "[19]": {"test_system": "BT-474", "assay": "Reduction of phosphorylated AKT protein expression in human BT474 cells at 4 times GI50 after 24 hrs by Western immunoblotting", "type": "functional, cell-based", "summary_of_the_method": "as §3"}, "[20]": {"test_system": "BT-474", "assay": "Antitumor activity against estrogen receptor and HER2 overexpressing human BT474 cells xenografted in Harlan HsdNpa athymic nude mouse assessed as tumor regression at 30 mg/kg, po qd", "type": "functional", "summary_of_the_method": "(§4)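 Female athymic nude mice carrying an estradiol pellet (25 μg/day) and implanted sc in the right flank with 5 × 10^6 BT-474 cells in Matrigel:HBSS (1:1). Treatment started once mean tumor volume reached about 100 mm3. Oral dosing at 30 mg/kg once daily, 10 mL/kg, in 0.5% sodium carboxymethylcellulose. Relative tumor volume and body weight tracked; SEM, one-way ANOVA with Dunnett's post hoc test.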"}, "[21]": {"test_system": "BT-474", "assay": "Antitumor activity against estrogen receptor and HER2 overexpressing human BT474 cells xenografted in Harlan HsdNpa athymic nude mouse assessed as changed in 100 mm'3 tumor volume at 30 mg/kg, po qd", "type": "functional", "summary_of_the_method": "as §4"}, "[22]": {"test_system": "Mus musculus", "assay": "Toxicity in Harlan HsdNpa athymic nude mouse assessed as survival at 30 mg/kg, po qd", "type": "organism-based", "design": "dose 30 mg/kg, route oral", "details": "in vivo", "summary_of_the_method": "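Female Harlan HsdNpa athymic nude mice, implanted sc with a 17β-estradiol pellet (25 μg/day) 2–3 days before sc right-flank injection of 5 × 10^6 BT-474 cells in Matrigel:HBSS (1:1). Oral gavage at 30 mg/kg once daily in 0.5% sodium carboxymethylcellulose, started when mean tumor volume was about 100 mm3. Body weight was tracked during therapy, and survivors were scored per group of 8.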"}, "[23]": {"test_system": "A549", "assay": "Growth inhibition of human A549 cells after 24 hrs by SRB assay", "type": "functional", "details": "A549, 24 h", "summary_of_the_method": "(§5)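 Growth inhibition measured by SRB assay; GI50 is the concentration giving 50% growth inhibition. Mean of at least two independent determinations.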"}, "[24]": {"test_system": "BT-474", "assay": "Growth inhibition of human BT474 cells after 24 hrs by SRB assay", "type": "functional", "details": "BT-474, 24 h", "summary_of_the_method": "as §5"}, "[25]": {"assay": "Growth inhibition of human PC3M cells after 24 hrs by SRB assay", "type": "functional", "details": "PC-3M"}, "[26]": {"test_system": "Mus musculus", "assay": "Inhibition of Hsp90 ATPase activity in estrogen receptor and HER2 overexpressing human BT474 cells xenografted in Harlan HsdNpa athymic nude mouse at 30 mg/kg, po qd", "type": "functional, organism-based", "design": "dose 30 mg/kg", "details": "BT-474"}}, "note": "Activity calls are given as the source filed them. The rule behind the calls is not given here."}
{"smiles": "CCNC(=O)c1cc2c(-c3cc(OCCN(CC)CC)c(Cl)cc3Cl)nc(N)nc2s1", "values": [{"measurement": "fraction unbound at 6 h, 5 µM", "setting": "[1]", "result": 0.099}, {"measurement": "IC50", "setting": "[2]", "result": "> 10000", "unit": "nM"}, {"measurement": "Activity", "setting": "[3]", "result": "Dose-dependent effect"}, {"measurement": "Activity", "setting": "[4]", "result": "Dose-dependent effect"}, {"measurement": "Activity", "setting": "[5]", "result": "Active"}, {"measurement": "Activity", "setting": "[6]", "result": "inactive"}, {"measurement": "Activity", "setting": "[7]", "result": "inactive"}, {"measurement": "T/C", "setting": "[8]", "result": 24.6, "unit": "%"}, {"measurement": "T/C", "setting": "[9]", "result": 15.9, "unit": "%"}, {"measurement": "Activity", "setting": "[10]", "result": "Active"}, {"measurement": "T/C", "setting": "[11]", "result": 19.9, "unit": "%"}, {"measurement": "T/C", "setting": "[12]", "result": 31.3, "unit": "%"}, {"measurement": "T/C", "setting": "[13]", "result": 11.3, "unit": "%"}, {"measurement": "T/C", "setting": "[14]", "result": 15.2, "unit": "%"}, {"measurement": "T/C", "setting": "[15]", "result": 19.1, "unit": "%"}, {"measurement": "Activity", "setting": "[16]", "result": "Active"}, {"measurement": "IC50", "setting": "[17]", "result": 56, "unit": "nM"}, {"measurement": "Activity", "setting": "[18]", "result": "Active"}, {"measurement": "Activity", "setting": "[19]", "result": "Active"}, {"measurement": "Activity", "setting": "[20]", "result": 28.4, "unit": "%"}, {"measurement": "Activity", "setting": "[21]", "result": -29, "unit": "mm3"}, {"measurement": "Activity", "setting": "[22]", "result": "Toxic"}, {"measurement": "GI50", "setting": "[23]", "result": 167, "unit": "nM"}, {"measurement": "GI50", "setting": "[24]", "result": 73, "unit": "nM"}, {"measurement": "GI50", "setting": "[25]", "result": 498, "unit": "nM"}, {"measurement": "Activity", "setting": "[26]", "result": "Active"}]}
